# NALP3 yeast inh = NALP3 inflammasome inhibitors in reconstituted yeast, primary screen, luminescence, uHTS; Yeast reconstituted NLRP3/ASC/caspase-1, beta-gal luminescence, 24 h; inhibition, % at 10 µM; hit rate 0.39% among 330,000;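 active = inhibition of 50% or more; inactive = inhibition below 50%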;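 also: plate controls were induced DMSO wells for no effect and uninduced yeast grown without galactose for full effect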
# VIM-2 inhibitor = VIM-2 metallo-beta-lactamase inhibitors, primary screen, biochemical, epi-absorbance readout, Pseudomonas aeruginosa enzyme; purified VIM-2, nitrocefin hydrolysis, epi-absorbance fluorescence; inhibition, % at 5.6 µM; hit rate 0.89% among 290,000;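 active = inhibition above the mean of all tested compounds plus 3 SD, cutoff set per screening run, cut at about 7.5% in these data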;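 also: red hydrolysis product quenches plate fluorescence so inhibitors raise well fluorescence; 0% = enzyme with DMSO and 100% = DMSO without enzyme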
# NALP1 yeast inh = NALP1 inflammasome inhibitors in reconstituted yeast, colorimetric, S. cerevisiae, triplicate retest | S. cerevisiae NALP1/ASC/caspase-1 growth, X-gal OD620, 72 h | inhibition, % at 10 µM | hit rate 0.61% among 280,000; in the data active = inhibition mostly above about 24%, no sharp cut-off; inactive = mostly below about 32%
# IMP-1 inh = IMP-1 metallo-beta-lactamase inhibitors, primary screen, biochemical, epi-absorbance readout, Pseudomonas aeruginosa enzyme; metallo-beta-lactamase IMP-1 (Pseudomonas aeruginosa); purified IMP-1, nitrocefin hydrolysis, epi-absorbance fluorescence; inhibition, % at 5.6 µM; hit rate 0.45% among 290,000; AID 1556, 2009;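 active = inhibition above the mean plus 3 SD of all compounds in the same screening run, cut at about 4.5% in these data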;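 also: 0% = IMP-1 with DMSO and 100% = DMSO wells lacking enzyme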
#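 system = purified recombinant IMP-1 beta-lactamase | amount = 0.2 nM IMP-1, as dispensed | medium = HEPES buffer pH 7.1 with ZnSO4 and Brij 35 | times = 25 °C, 15 min preincubation, 25 min reaction | detection = plate fluorescence quenching by hydrolysis product, ex 480/em 530 nm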
# Mot1-301 SUMO = yeast Mot1-301 growth rescue at high temperature, primary screen, SUMOylation pathway inhibitor project, S. cerevisiae, ATP luminescence, 38.5C; S. cerevisiae Mot1-301 growth rescue; percent above DMSO median, 100 means doubled; growth rescue, % at 18.8 µM; hit rate 1% among 320,000;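 active = every valid replicate shows activation above 250% relative to neutral control wells; inactive = the rest, any valid replicate at or below 250%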;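 also: OY570 slx delta 5 strain wells were the positive control but not used for scaling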
# PolyA inh = polyadenylation inhibitors in yeast reporter cells, primary screen, luminescence, S. cerevisiae. hit rate 0.02% among 300,000. activity score, % at 12 µM. S. cerevisiae SKY197-pL101 polyadenylation reporter, beta-gal luminescence; efflux-impaired pdr1/pdr3 knockout yeast; score 100 = 6 SD above DMSO;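 active = lowest replicate activity score at least 50, where 100 means six control SD above control mean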;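 also: yeast exposed to compound for 9 h at 30 °C; higher score means more reporter readthrough which indicates perturbed polyadenylation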
# * = called active by the depositor; i = inactive; nt = not tested or not shown; + = active, no number. An excerpt weighted towards active compounds, which were near 2.9% of everything screened.
SMILES,NALP3 yeast inh,VIM-2 inhibitor,NALP1 yeast inh,IMP-1 inh,Mot1-301 SUMO,PolyA inh
COCCCNC(=O)c1cc(-c2cccnc2)nc2ccc(S(=O)(=O)N3CCCCCC3)cc12,18.6,1.7,30.5,-0.8,-7.5,7.2
COc1cc(CNCCN2CCOCC2)ccc1OCc1ccc(Cl)cc1,15.4,-0.8,8.6,-3.2,37.7,-9.7
COc1ccc2c(/C=C/c3cc[n+](C)cc3)c[nH]c2c1,18.3,1.1,16.2,-3.1,6.3,17.1
Cc1nnc(NC(=O)CCC(=O)N2CCN(S(=O)(=O)c3cc([N+](=O)[O-])ccc3C)CC2)s1,2.8,nt,nt,nt,12.8,nt
Cc1[nH]c(=O)[nH]c(=O)c1/C=C/C(=O)O,-1.8,-2.5,nt,-1.7,853.2*,-4.7
Cc1cc(OCCN2CCN(S(=O)(=O)c3ccccc3F)CC2)ccc1C(C)C,19.4,nt,nt,nt,16.7,nt
CC(=O)c1ccc(N2CCN(CC(=O)NCc3ccccc3)CC2)cc1,-0.3,1.0,18.5,6.5*,-10.3,27.3
Cc1ccc(-c2nn3nnnc3c3ccccc23)cc1C,17.4,-0.2,5.9,-0.2,nt,7.4
O=C(O)c1ccc(S(=O)(=O)c2ccc(Sc3ccc(C(=O)O)c(C(=O)O)c3)cc2)cc1,4.6,8.9*,1.7,3.4,-12.1,12.4
CN(CC1CCCO1)S(=O)(=O)c1ccc(C(=O)Nc2ccc(S(N)(=O)=O)cc2)cc1 (stereo not drawn),2.9,2.2,9.8,4.8*,-2.0,-3.2
Cc1ncc(CO)c(/C=N/NC(=O)c2cc(O)c(O)c(O)c2)c1O,nt,-0.7,-15.8,24.1*,nt,20.0
COc1cc(OC)c(OC)cc1C#N,12.2,-2.1,6.0,-2.0,689.2*,-6.4
CCO[C@H]1OC(C(N)=O)=C[C@@H](C(C)(C)C)[C@@H]1CCCO,11.9,nt,nt,nt,1.1,-6.7
COC(=O)c1ccc2nc(C)cc(Nc3ccc(N(C)C)cc3)c2c1,8.0,8.3*,13.5,-5.0,6.5,24.4
Cc1ccc(Nc2nc(N)nc(CSc3nc(C)cc(C)n3)n2)cc1,6.4,0.7,11.1,4.9*,-3.0,19.8
O=C(COc1ccc(Br)cc1Cl)NNC(=O)c1ccccc1,19.6,nt,nt,nt,nt,nt
Cc1ccc2oc(=O)c3cc(C(=O)NCCCN4CC(C)CC(C)C4)sc3c2c1 (stereo not drawn),18.9,10.2*,30.2,-2.1,0.4,-5.7
COc1ccc(C(=O)NC(=S)Nc2cccc3cc(O)ccc23)cc1OC,17.5,-0.4,10.5,4.5*,-2.5,-0.7
CCc1cc(=O)oc2c3c(cc(OCC(=O)NCc4cccnc4)c12)OC(C)(C)CC3,19.8,3.5,11.7,-6.2,-14.9,-12.8
Cc1cccc(-c2nnc(SCC(=O)NC3CC3)n2C)c1,11.2,-2.2,28.0*,-2.0,i,3.9
CCC(C)Nc1cc(C)nc2ncnn12 (stereo not drawn),16.7,2.0,-8.1,-4.4,+,3.4
CCCCOC(=O)Cn1c(-c2ccccc2)nc2ccccc2c1=O,9.4,-0.8,27.0,0.4,552.5*,0.3
CCOC(=O)c1c(NC(=O)c2ccc(S(=O)(=O)N3CCOCC3)cc2)sc2c1CCN(C)C2,16.6,8.6*,1.4,1.6,-3.3,-2.3
CC(=O)c1nc(N2C(=O)CC(Cc3cccc(C)c3)C2=O)sc1C (stereo not drawn),8.6,-5.6,-1.8,16.6*,304.9,-16.2
CCOc1cc(C(=O)Nc2cccc(OCC(=O)N3CCOCC3)c2)cc(OCC)c1OCC,4.7,1.3,29.9,-0.7,148.4,22.0
SMILES,NALP3 yeast inh,VIM-2 inhibitor,NALP1 yeast inh,IMP-1 inh,Mot1-301 SUMO,PolyA inh
CCN(CC)S(=O)(=O)c1cccc(C(=O)Nc2cc(C)cc(C)c2)c1,5.1,-1.6,4.2,-1.8,nt,2.9
CC(=O)CCCCn1cnc2c1c(=O)n(C)c(=O)n2C,4.7,-2.5,-2.4,-3.0,17.5,1.1
Fc1ccc(C2CC(c3ccccc3)Nc3ncnn32)cc1 (stereo not drawn),-0.5,-1.4,35.2*,0.0,15.0,-11.3
O=C(Cn1c(=O)c2cccn2c2ccccc21)NCCc1ccc(Cl)cc1,8.3,3.3,20.9,13.2*,-5.9,16.2
COc1ccc(C=Nc2ccc3[nH]ncc3c2)c(O)c1,5.4,-0.8,2.7,-2.1,51.1,-5.1
CCN(CC)CCCNC(=O)c1ccc(N2CCCCC2)c(NS(=O)(=O)c2ccc(C)cc2)c1,15.2,4.4,24.4*,-1.1,15.1,-0.3
Cn1c(=O)c2c(SCC(=O)N3CCOCC3)nc(-c3ccccc3F)nc2n(C)c1=O,14.4,7.9*,-2.3,-2.1,11.3,1.7
NC(=O)COC(=O)c1cccc2c1-c1ccccc1C2=O,-9.8,7.9*,15.1,-3.7,-11.1,5.5
Cn1c(N)c(C(=O)COC(=O)/C=C/c2ccc(Cl)c(Cl)c2)c(=O)n(C)c1=O,12.2,nt,nt,nt,-4.5,nt
O=C(O)C1Sc2[nH]c(=O)sc2C2c3cc(Br)ccc3OC(=O)C12 (stereo not drawn),7.3,4.7,nt,5.5*,-4.9,9.3
Cc1nn(C)c(Oc2ccc(Cl)cc2)c1C(=O)Nc1ccc(F)cc1F,10.5,-1.5,1.5,-4.9,312.2*,-3.0
CNc1nc(OC)nc(N(C#N)CN2C(=O)c3ccccc3S2(=O)=O)n1,1.1,6.5,12.0,9.4*,30.6,5.1
CN1C(=O)c2cccc3c(S(=O)(=O)Nc4ccccn4)ccc1c23,8.9,-0.6,5.2,-0.3,280.1*,13.9
CN(C)CCSc1nc(N)c2c3c(sc2n1)CN(C)CC3,6.3,1.8,-13.8,-1.4,-11.8,3.8
Cc1ccc2c(c1)nc(-n1nc(C)cc1C)c1nnnn12,4.7,0.7,-0.2,-2.6,58.3,6.1
CCN(CC)S(=O)(=O)c1cc(C(=O)O)c(Cl)cc1Cl,-5.0,-0.6,-1.2,-1.0,-15.0,-6.5
Cc1cc(C)c([N+](=O)[O-])cc1-c1ccc(/C=N/c2c(-c3ccco3)nc3ccccn23)o1,28.5,4.3,-1.1,9.2*,-0.9,-23.4
CN(C)n1cnc2ccsc2c1=O,3.0,-1.2,29.7*,-1.1,-7.9,3.1
COc1ccccc1CN1C[C@@H]2C[C@@H](C3=Cc4cc(Cl)ccc4OC3)N3CCC[C@@]23C1=O,22.6,-0.7,25.8*,-4.2,i,8.9

# Source: PubChem
